Assay [1] deals with HT-29. As to the kind of experiment: Antiproliferative activity against human HT29 cell line after 72 hrs by SRB assay. It is filed as functional. The settings on record: HT-29, 72 h. An outline of the steps:
(§1)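 Cells seeded at 5×10³/well in RPMI and allowed to attach in drug-free medium for 18 h. Compounds were added in DMSO/H2O (3:7) and exposure was continuous for 72 h. Cells were then fixed with cold 50% TCA for 60 min at 4°C, stained with 0.4% SRB in 1% acetic acid for 10 min at room temperature, solubilized in Tris, and OD was read at 490 nm. GI50 was derived from 100×[(T−T0)/(C−T0)]=50.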
In general terms: In SRB staining, fixed cells bind dye roughly in proportion to their protein.

The subject of assay [2] is MDA-MB-231. The experiment in a line: Antiproliferative activity against human MDA-MB-231 cell line after 72 hrs by SRB assay at 10 ug/mL. It is filed as functional, cell-based.
The subject of assay [3] is A549. As to the kind of experiment: Antiproliferative activity against human A549 cell line after 72 hrs by SRB assay at 10 ug/mL. It is filed as functional, cell-based.
The subject of assay [4] is A549. As to the kind of experiment: Antiproliferative activity against human A549 cell line after 72 hrs by SRB assay. Format: functional. The settings on record: A549, 72 h. An outline of the steps:
as §1

The subject of assay [5] is HT-29. As to the kind of experiment: Antiproliferative activity against human HT29 cell line after 72 hrs by SRB assay at 10 ug/mL. Format: functional, cell-based.

The source made the active and inactive calls. The calls are words filed in the database; no cut-off is given here.

Broadly, the GI50 is the concentration at which growth is held to half of that of the control. The low end stands for greater sensitivity of the cells, the high end for lower sensitivity of the cells.

Molecule `COC(=O)c1c(-c2cc(OC)c(OC(C)C)cc2OC(C)C)c(-c2ccc(OC(C)C)c(OC)c2)c2c3cc(OC)c(OC(C)C)cc3ccn12` came in with a GI50 in assay [1] of 13.6 µM. The result in assay [2] and in assay [3] was inactive.
In the case of `COC(=O)c1c(-c2cc(OC)c(OC)c(OC)c2)c(-c2cc(OC)c(OC)c(OC)c2)c2n1CCc1cc(OC(C)C)c(OC)cc1-2`, the GI50 in assay [1] is 34 µM; in assay [4], 67.9 µM. Moreover, in assay [2], the outcome was inactive.
In the case of `COC(=O)c1c(-c2cccs2)c(-c2cccs2)c2n1CCc1cc(OC(C)C)c(OC)cc1-2`, the outcome in assay [2], in assay [3] and in assay [5] was inactive.
